Screening results as filed in PubChem.
Hits are enriched below; roughly 0.6% of the tested compounds scored in any of these assays.
Keap1-Nrf2 PPI: Keap1-Nrf2 (human) interaction inhibition; 0.15% of 340,000 active; AID 504523; inhibition, % at 9.4 µM; Q14145; Keap1 Kelch-Nrf2 peptide fluorescence polarization, 1536-well; in the data active means inhibition above about 12%;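 further: human Keap1 Kelch domain with fluorescein labeled Nrf2 9mer peptide probe; 0% = neutral control wells and 100% = peptide positive control; higher means more block of Keap1 binding to Nrf2 peptide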
Target sequence (Q14145 whole entry, looked up, the tested form may be a part): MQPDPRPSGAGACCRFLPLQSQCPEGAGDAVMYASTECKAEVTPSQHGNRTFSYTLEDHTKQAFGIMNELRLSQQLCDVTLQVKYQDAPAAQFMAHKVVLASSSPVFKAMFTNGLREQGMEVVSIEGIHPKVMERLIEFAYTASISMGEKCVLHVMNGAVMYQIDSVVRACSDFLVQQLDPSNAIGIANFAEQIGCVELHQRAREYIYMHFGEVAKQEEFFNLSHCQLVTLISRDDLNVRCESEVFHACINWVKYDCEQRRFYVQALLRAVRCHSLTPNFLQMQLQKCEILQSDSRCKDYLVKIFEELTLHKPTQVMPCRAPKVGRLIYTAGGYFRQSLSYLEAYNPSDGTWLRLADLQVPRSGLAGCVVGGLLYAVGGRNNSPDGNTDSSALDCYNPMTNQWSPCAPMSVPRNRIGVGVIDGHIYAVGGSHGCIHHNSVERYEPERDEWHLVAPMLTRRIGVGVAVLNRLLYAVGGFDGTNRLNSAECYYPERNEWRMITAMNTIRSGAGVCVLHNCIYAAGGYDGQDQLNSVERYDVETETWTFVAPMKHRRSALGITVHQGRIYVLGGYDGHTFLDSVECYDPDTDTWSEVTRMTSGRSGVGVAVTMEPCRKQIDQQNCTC
C-LANA FP: inhibitors of KSHV LANA C-terminal domain DNA binding; MBP-C-LANA/FAM-LBS DNA binding, fluorescence polarization; inhibition, % at 9 µM; 0.078% of 340,000 active;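 active means highest replicate inhibition at or above 60% at 9 µM, even if other replicates fall short; inactive means all replicates below 60% inhibition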;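 further: 0% = neutral control wells and 100% = 4 µM acridine orange control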
DDE Tn7 FP inh: disrupts Tn7 cyclic peptide binding to fibrin D-Dimer-E complex; P02675; FP displacement of FITC-Tn7 peptide from fibrin DD(E); 0% = median of compound wells per plate; inhibition, % at 8.3 µM; 0.13% of 370,000 active; AID 720508;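 active means inhibition above the mean of compounds falling within the control limits plus 3 SD of them, cut at about 14% in these data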;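 further: 0% = plate median of compound wells and 100% = 10 µM Aha-Tn7 peptide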
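Assay system: Human fibrin DD(E) protein | Medium: Tris buffer with calcium and detergent, pH 7.8 | Reagent: 0.1 µM fluorescent Tn7 | Compound dosing: Single point at 8.3 µM | Times: 10 min preincubation, 3 h with tracer, room temperature | Detection: Fluorescence polarization of the labelled Tn7 tracer | Controls: Aha-Tn7 high control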
Rtt109 Vps75: C. albicans Rtt109 histone acetyltransferase inhibition; AID 540336; purified Rtt109/Vps75, ThioGlo CoA-SH fluorescence, 4 h; inhibition, % at 34.9 µM; Q5AAJ8; 0.16% of 330,000 active;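 active means inhibition of at least 50% in every replicate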
DDE Tn6 FP inh: inhibitors of Tn6 peptide binding to human fibrin DD(E). P02675. inhibition, % at 8.3 µM. 0.21% of 370,000 active. Fibrin DD(E) TRITC-Tn6 fluorescence polarization displacement. AID 720509;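 active means inhibition above a per-campaign cutoff: mean of compounds within control limits plus 3 SD, cut at about 15% in these data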;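 further: 0% = median of all compound wells on the plate and 100% = blocking peptide control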
Keap1 Kelch bind: Keap1 (human) Kelch domain binding; AID 651823; Keap1 Kelch thermal shift, delta Tm; hits give high values; 8% of 400 active; shares compounds with Keap1-Nrf2 PPI; max delta Tm, degrees C; in the data active means max delta Tm above about 0.48 degrees C
Sypro dye melt: counter-screen for Keap1 thermal shift hits: dye-only artifacts; 140 tested, under 10 active; shares compounds with Keap1-Nrf2 PPI; AID 651858; delta Tm, degrees C (concentration not given with the values); Sypro Orange dye-only thermal melt, no protein, delta Tm; top dose 26 µM;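 active means at highest dose tested, delta Tm positive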
Starred values were filed as active, the others as inactive.

`CC1CCN(C(=O)CNC(=O)Cc2ccccc2)CC1` gave Keap1-Nrf2 PPI 0, C-LANA FP -1, DDE Tn7 FP inh 7, Rtt109 Vps75 -5 and DDE Tn6 FP inh 5.
`N#Cc1c(SCC(=O)Nc2nncs2)sc2c(O)cc(=O)[nH]c12` gave Keap1-Nrf2 PPI 21*, C-LANA FP 20, DDE Tn7 FP inh -3, Rtt109 Vps75 -1, DDE Tn6 FP inh -17, Keap1 Kelch bind 0.19 and Sypro dye melt -32.
CCCCN1C(=O)/C(=C2/Sc3ccccc3N2C)S/C1=N\c1ncn[nH]1 was read as Keap1-Nrf2 PPI 41*, C-LANA FP 21, DDE Tn7 FP inh -1, Rtt109 Vps75 1, DDE Tn6 FP inh 1, Keap1 Kelch bind -0.07 and Sypro dye melt -28.
Screening CN(C)c1nc2c(c(=O)[nH]c(=O)n2C)n1CCOc1ccccc1 returned Keap1-Nrf2 PPI -1, C-LANA FP 1, DDE Tn7 FP inh 3, Rtt109 Vps75 -1 and DDE Tn6 FP inh -4.
c1ccc2c(c1)CCCN2Cc1nnnn1CC1CCCO1 (stereo unspecified) was read as Keap1-Nrf2 PPI 20*, C-LANA FP 31, DDE Tn7 FP inh 5, Rtt109 Vps75 -60, DDE Tn6 FP inh 8 and Keap1 Kelch bind -0.19.
O=C(CN1CCOCC1)Nc1cccc(C(=O)Nc2cccc(C(F)(F)F)c2)c1 was read as Keap1-Nrf2 PPI 0, C-LANA FP 0, DDE Tn7 FP inh 5, Rtt109 Vps75 -1 and DDE Tn6 FP inh -4.
Screening O=C1c2cccc3c([N+](=O)[O-])ccc(c23)C(=O)N1c1ccccn1 returned Keap1-Nrf2 PPI -2, C-LANA FP 1, DDE Tn7 FP inh -10, Rtt109 Vps75 -15 and DDE Tn6 FP inh -1.
`COc1ccc(CN(CCN2CCOCC2)C(=O)c2cccc(F)c2F)cc1OC` gave DDE Tn7 FP inh 6 and DDE Tn6 FP inh 3.
Screening CCCN1CNC(=S)N(c2cc(C)ccc2C)C1 returned Keap1-Nrf2 PPI 13*, C-LANA FP 2, DDE Tn7 FP inh -7, Rtt109 Vps75 1, DDE Tn6 FP inh -3 and Keap1 Kelch bind -0.1.
Screening O=C(NCc1cccc(F)c1)c1cccc2c1C(=O)c1ccc(N3CCCC3)cc1S2(=O)=O returned Keap1-Nrf2 PPI 15*, C-LANA FP 31, Rtt109 Vps75 5 and Keap1 Kelch bind -0.02.
COc1c(C(=O)Nc2ccc(Br)cn2)ccc2ccccc12 was read as Keap1-Nrf2 PPI 2, C-LANA FP 2, DDE Tn7 FP inh 6, Rtt109 Vps75 -6 and DDE Tn6 FP inh 7.
CCCCNC(=O)N1CCCC1C(=O)Nc1cccc(OC)c1 (stereo unspecified) was read as DDE Tn7 FP inh -8 and DDE Tn6 FP inh -3.
For CCn1c2ccc(F)cc2c2nnc(NN)nc21 the results were Keap1-Nrf2 PPI -3, C-LANA FP 0, DDE Tn7 FP inh 4, Rtt109 Vps75 -12 and DDE Tn6 FP inh -4.
`Cc1nnc(NC(=O)c2ccc3c(c2)NC(=O)CS3)s1` gave Keap1-Nrf2 PPI 18*, C-LANA FP 0, DDE Tn7 FP inh 0, Rtt109 Vps75 0, DDE Tn6 FP inh 8 and Keap1 Kelch bind -0.13.
CCSc1ncc(Cl)c(C(=O)Nc2ccccc2OC)n1 was read as Keap1-Nrf2 PPI 23*, C-LANA FP 5, DDE Tn7 FP inh 5, Rtt109 Vps75 -3, DDE Tn6 FP inh 2 and Keap1 Kelch bind -0.2.
O=C(CN(CCc1ccccc1)S(=O)(=O)c1ccc(Cl)s1)N1CCOCC1 was read as DDE Tn7 FP inh 4 and DDE Tn6 FP inh 9.
Screening CC(C)N1CC=C2C(C#N)=C(N)C(C#N)(C#N)C(c3ccccc3)C2C1 (stereo unspecified) returned Keap1-Nrf2 PPI 12*, C-LANA FP 33, DDE Tn7 FP inh 8, Rtt109 Vps75 -48, DDE Tn6 FP inh 11, Keap1 Kelch bind -0.09 and Sypro dye melt -30.
`CCCN(CC1CC1)C(=O)CSc1nnc(-c2ccncc2)n1-c1ccc(OC)cc1` gave DDE Tn7 FP inh -6 and DDE Tn6 FP inh 6.
